Experimental data from ChEMBL document CHEMBL4477169, “Vestitol Isolated from Brazilian Red Propolis Inhibits Neutrophils Migration in the Inflammatory Process: Elucidation of the Mechanism of Action” (J Nat Prod, 2016).
Active and inactive are the calls of the source. The rule behind the calls is not given here.

How the values were obtained:
Mus musculus [1] = assay: Antiinflammatory activity in C57BL/6 mouse assessed as reduction in mBSA-induced neutrophil migration in peritoneal activity at 1 to 10 mg/kg, sc dosed 21 days after immunization 15 mins prior to mBSA challenge measured after 6 hrs post mBSA challenge using Neubauer chamber by cell counting method
Mus musculus [2] = assay: Antiinflammatory activity in iNOS-/- mouse assessed as reduction in LPS-induced neutrophil migration in peritoneal activity at 10 mg/kg, sc dosed 15 mins prior LPS challenge measured after 6 hrs post LPS challenge by optical microscopic analysis; type: functional, organism-based
In short: (§1)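 Wild-type C57BL/6 or iNOS−/− male mice dosed sc (10 mg/kg), then ip LPS (300 ng/cavity) 15 min later. Killed at 6 h; peritoneal cavity washed. Total and differential cell counts done. Mean ± SEM, n = 4−5, Tukey's test.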

[3] = Induction of apoptosis in mouse bone marrow neutrophils assessed as viable cells at 10 uM measured after 4 hrs by Annexin V-FITC/propidium iodide staining-based flow cytometry (reference value: 90.8 %); type: cell-based, Neutrophil; conditions: read-out: Activity
Neutrophil [4] = assay: Effect on CXCR2 expression in mouse bone marrow neutrophils at 10 uM measured after 1.5 hrs by flow cytometric analysis; type: functional, cell-based
In short: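 Percoll-isolated (72%/65%) bone marrow neutrophils (1 × 10^6 cells/mL, ~95% pure) incubated 1.5 h with 10 μM. Stained 20 min at 4 °C with APC-anti-Ly6G (1:200) and PE-anti-CXCR2 (1:50). Fixed in PBS/2% formaldehyde; two-color flow cytometry. Mean ± SEM, n = 3−4.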

Mus musculus [5] = assay: Antiinflammatory activity in C57BL/6 mouse assessed as reduction in CXCL2/MIP-2 release in peritoneal cavity at 10 mg/kg, sc dosed 30 mins prior LPS challenge measured after 3 hrs post LPS challenge by ELISA; type: functional, organism-based
In short: (§2)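 Male SPF C57BL/6 mice (20−22 g) given sc vehicle or test agent 30 min before ip LPS (300 ng/cavity, in saline) or mBSA (30 μg/cavity) in mBSA-immunized mice. Peritoneal fluid collected after 1.5 or 3 h. TNF-α, IL-1β, CXCL1/KC and CXCL2/MIP-2 measured by ELISA, expressed as pg/mL. Mean ± SEM, n = 4−5, Tukey's test.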

Neutrophil [6] = assay: Reduction in CXCL2/MIP2-induced chemotaxis in mouse bone marrow neutrophils at 3 and 10 uM pre-treated for 30 mins prior CXCL2/MIP2-challenge measured after 60 mins using Boyden's chamber by chemotaxis assay; type: functional, cell-based
In short: (§3)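 Percoll-isolated bone marrow neutrophils (1 × 10^6 cells/mL) pre-incubated 30 min at 37 °C, 5% CO2 (1, 3 or 10 μM). Boyden chamber with 5-μm membrane; CXCL2/MIP-2 30 ng/mL or LTB4 in 0.01% RPMI-BSA as chemoattractant, RPMI-BSA as negative control. Migration 60 min. Panotic-stained cells averaged over 5 fields at 1000×; triplicate, n = 3−4.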

Neutrophil [7] = assay: Reduction of calcium influx in CXCL2/MIP2-induced mouse bone marrow neutrophils at 10 uM measured after 30 mins by Fluo 3-AM dye-based analysis; type: functional, cell-based
In short: (§4)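 Bone marrow neutrophils (1 × 10^6/mL) loaded with Fluo 3-AM for 40 min at 37 °C, 5% CO2, then incubated 30 min with 10 μM. Plated at 2 × 10^5 cells/well. CXCL2/MIP-2 (30 ng/mL) or LTB4 added automatically in a FlexStation 3 microplate reader and calcium influx fluorescence recorded.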

Neutrophil [8] = assay: Reduction of calcium influx in LTB4-induced mouse bone marrow neutrophils at 10 uM measured after 30 mins by Fluo 3-AM dye-based analysis; type: functional, cell-based
In short: as §4

Mus musculus [9] = assay: Antiinflammatory activity in C57BL/6 mouse assessed as reduction in TNFalpha release in peritoneal cavity at 10 mg/kg, sc dosed 30 mins prior LPS challenge measured after 1.5 hrs post LPS challenge by ELISA
[10] = Induction of apoptosis in mouse bone marrow macrophages assessed as late apoptotic cells at 10 uM measured after 4 hrs by Annexin V-FITC/propidium iodide staining-based flow cytometry (reference value: 2.29 %); type: cell-based; conditions: bmdm
[11] = Induction of apoptosis in mouse bone marrow macrophages assessed as early apoptotic cells at 10 uM measured after 4 hrs by Annexin V-FITC/propidium iodide staining-based flow cytometry (reference value: 5.03 %); type: cell-based; conditions: bmdm
Neutrophil [12] = assay: Induction of apoptosis in mouse bone marrow neutrophils assessed as necrotic cells at 10 uM measured after 4 hrs by Annexin V-FITC/propidium iodide staining-based flow cytometry (reference value: 0.898 %); type: cell-based
Mus musculus [13] = assay: Antiinflammatory activity in C57BL/6 mouse assessed as reduction in CXCL1/KC release in peritoneal cavity at 10 mg/kg, sc dosed 30 mins prior LPS challenge measured after 3 hrs post LPS challenge by ELISA; type: functional, organism-based
In short: as §2

Neutrophil [14] = assay: Induction of apoptosis in mouse bone marrow neutrophils assessed as early apoptotic cells at 10 uM measured after 4 hrs by Annexin V-FITC/propidium iodide staining-based flow cytometry (reference value: 3.49 %); type: cell-based
Mus musculus [15] = organism: Mus musculus; assay: Reduction in LTB4-induced chemotaxis in mouse bone marrow neutrophils at 3 and 10 uM pre-treated for 30 mins prior LTB4-challenge measured after 60 mins using Boyden's chamber by chemotaxis assay; type: functional
In short: as §3

BMDM [16] = assay: Antiinflammatory activity in LPS-stimulated mouse bone marrow macrophages assessed as reduction in CXCL1/KC release at 1 to 10 uM pre-incubated for 30 mins prior LPS challenge measured after 4 hrs by ELISA; type: functional, cell-based
In short: (§5)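 Femur/tibia bone marrow cells differentiated 7 days at 37 °C, 5% CO2 in RPMI with 10% FBS, penicillin, L-glutamine and 20% L929 supernatant. Macrophages seeded at 2 × 10^5/well and adhered 2 h. Pre-treated 30 min (1, 3 or 10 μM), then LPS 10 ng/mL for 4 h. Supernatant CXCL1/KC and CXCL2/MIP-2 measured by ELISA (pg/mL).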

Mus musculus [17] = assay: Antiinflammatory activity in C57BL/6 mouse assessed as reduction in LPS-induced neutrophil migration in peritoneal activity at 1 to 10 mg/kg, sc dosed 30 mins prior LPS challenge measured after 6 hrs post LPS challenge using Neubauer chamber by optical microscopic analysis; type: functional, organism-based
In short: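 Male SPF C57BL/6 mice (20−22 g) dosed sc (1, 3 or 10 mg/kg) 30 min before ip LPS (300 ng/cavity). Killed at 6 h; cavity washed with 3 mL PBS/1 mM EDTA. Total cells counted in a Neubauer chamber; differential count of 100 cells on Panotic-stained cytospins at 1000×. Neutrophils per cavity, mean ± SEM, n = 4−5.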

Mus musculus [18] = assay: Antiinflammatory activity in specific-pathogen free C57BL/6 mouse assessed as reduction in LPS-induced neutrophil migration in peritoneal activity at 10 mg/kg, sc dosed 15 mins prior LPS challenge measured after 6 hrs post LPS challenge by optical microscopic analysis; type: functional, organism-based
In short: as §1

[19] = Induction of apoptosis in mouse bone marrow macrophages assessed as viable cells at 10 uM measured after 4 hrs by Annexin V-FITC/propidium iodide staining-based flow cytometry (reference value: 92 %); type: cell-based, BMDM; conditions: read-out: Activity
Mus musculus [20] = assay: Antiinflammatory activity in C57BL/6 mouse assessed as reduction in CXCL2/MIP-2 release in peritoneal cavity at 10 mg/kg, sc dosed 30 mins prior mBSA challenge measured after 3 hrs post mBSA challenge by ELISA; type: functional, organism-based
In short: as §2

Mus musculus [21] = assay: Antiinflammatory activity in C57BL/6 mouse assessed as reduction in IL1-beta release in peritoneal cavity at 10 mg/kg, sc dosed 30 mins prior mBSA challenge measured after 3 hrs post mBSA challenge by ELISA
Mus musculus [22] = assay: Antiinflammatory activity in C57BL/6 mouse assessed as reduction in LPS-induced leukocyte rolling in mesenteric venules at 10 mg/kg, dosed 30 mins prior LPS-challenge measured by intravital microscopy
Mus musculus [23] = assay: Antiinflammatory activity in C57BL/6 mouse assessed as reduction in LPS-induced leukocyte adhesion in mesenteric venules at 10 mg/kg, sc dosed 30 mins prior LPS-challenge measured after 2 to 4 hrs post LPS challenge by intravital microscopy; type: functional, organism-based
In short: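 Mice dosed sc 30 min before ip LPS (300 ng/cavity). Animals anesthetized 2 or 4 h after the stimulus and mesentery exposed on a 37 °C thermostatted plate. Post-capillary venules of 10−18 μm diameter imaged. Rolling leukocytes counted over 10 min; cells stationary >30 s scored adherent. Five fields per animal. Mean ± SEM, n = 4−5.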

[24] = Induction of apoptosis in mouse bone marrow macrophages assessed as necrotic cells at 10 uM measured after 4 hrs by Annexin V-FITC/propidium iodide staining-based flow cytometry (reference value: 0.69 %); type: cell-based; conditions: bmdm
Neutrophil [25] = assay: Induction of apoptosis in mouse bone marrow neutrophils assessed as late apoptotic cells at 10 uM measured after 4 hrs by Annexin V-FITC/propidium iodide staining-based flow cytometry (reference value: 4.8 %); type: cell-based
BMDM [26] = assay: Antiinflammatory activity in LPS-stimulated mouse bone marrow macrophages assessed as reduction in CXCL2/MIP-2 release at 1 to 10 uM pre-incubated for 30 mins prior LPS challenge measured after 4 hrs by ELISA; type: functional, cell-based
In short: as §5

Mus musculus [27] = assay: Antiinflammatory activity in C57BL/6 mouse assessed as reduction in CXCL1/KC release in peritoneal cavity at 10 mg/kg, sc dosed 30 mins prior mBSA challenge measured after 3 hrs post mBSA challenge by ELISA; type: functional, organism-based
In short: as §2

## COc1ccc([C@H]2COc3cc(O)ccc3C2)c(O)c1
Mus musculus [1]
  Activity: Active
Mus musculus [2]
  Activity: Active
[3]
  viability at 4 h, 10 µM: 93.8%
Neutrophil [4]
  Activity: inactive
Mus musculus [5]
  Activity: Active
Neutrophil [6]
  Activity: Active
Neutrophil [7]
  Activity: Active
Neutrophil [8]
  Activity: Active
Mus musculus [9]
  Activity: inactive
[10]
  Activity: 3.35%
[11]
  Activity: 6.62%
Neutrophil [12]
  Activity: 0.546%
Mus musculus [13]
  Activity: Active
Neutrophil [14]
  Activity: 2.93%
Mus musculus [15]
  Activity: Active
BMDM [16]
  Activity: Active
Mus musculus [17]
  Activity: Active
Mus musculus [18]
  Activity: Active
[19]
  viability at 4 h, 10 µM: 89%
Mus musculus [20]
  Activity: Active
Mus musculus [21]
  Activity: inactive
Mus musculus [22]
  Activity: Active
Mus musculus [23]
  Activity: Active
[24]
  Activity: 1.03%
Neutrophil [25]
  Activity: 2.72%
BMDM [26]
  Activity: Active
Mus musculus [27]
  Activity: Active
